# Laboratory results as given in ChEMBL document CHEMBL1221349, “Novel pyrrolidine heterocycles as CCR1 antagonists” (Bioorg Med Chem Lett, 2010).
# pIC50: −log10 of the molar value.
# What was measured:
# [1] = Metabolic stability in rat liver microsomes assessed as compound remaining at 1 uM after 30 mins; format: ADME, Microsome; settings: read-out: Stability
# How it was run: (§1)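 Rat or human liver microsomes (300 nM cytochrome P450) were incubated in phosphate buffer pH 7.4 with test compound and 1 mM NADPH for 30 min at 37 °C. Reactions were stopped with acetonitrile and centrifuged. Samples were analyzed by LC/MS as percent parent remaining at 30 min.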
# [2] = molecular target: T1, C-C chemokine receptor type 1 (Homo sapiens, UniProt P32246); test: Displacement of [125I]-MIP1-alpha from human recombinant CCR1 expressed in HEK293 cells after 4 hrs by SPA; format: cell-based
# T1 sequence (P32246 whole entry): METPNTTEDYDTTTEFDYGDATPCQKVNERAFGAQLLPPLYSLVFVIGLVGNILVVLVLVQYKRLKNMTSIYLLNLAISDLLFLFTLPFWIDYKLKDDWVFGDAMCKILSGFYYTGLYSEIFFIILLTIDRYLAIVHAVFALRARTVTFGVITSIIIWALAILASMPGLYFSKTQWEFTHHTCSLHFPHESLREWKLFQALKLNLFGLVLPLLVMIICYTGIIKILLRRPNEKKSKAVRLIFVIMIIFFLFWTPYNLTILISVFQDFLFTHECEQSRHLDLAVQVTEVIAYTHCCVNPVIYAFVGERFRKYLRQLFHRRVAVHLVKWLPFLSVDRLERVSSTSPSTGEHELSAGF
# How it was run: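 This was a SPA binding assay on membranes from HEK293 cells stably expressing human CCR1 from an episomal vector. Buffer was 130 mM NaCl, 5 mM KCl, 1 mM MnCl2, 50 mM Tris-HCl pH 7.4, 0.1% BSA, with SPA beads at 10 mg/ml. Compound dilutions were added, then [125I]-MIP1a at 0.1 nM final. Plates were spun 2 min, incubated 4 h, then scintillation-counted.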
# [3] = Metabolic stability in human liver microsomes assessed as compound remaining at 1 uM after 30 mins; format: ADME, Microsome; settings: read-out: Stability; how it was run: as §1
# [4] = (§2) AUC (0 to infinity) in Sprague-Dawley rat at 5 mg/kg, po; format: ADME, organism-based, Plasma; set-up: time infinity, dose 5 mg/kg, route oral; settings: Sprague-Dawley, plasma
# How it was run: (§3)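 Male Sprague-Dawley rats (3–4) were gavaged at 5 mg/kg in 0.5% methyl cellulose, either singly or in a cassette. Serial arterial-cannula blood was drawn up to 6 or 24 h. Parent compound was measured in plasma by LC/MS/MS after protein precipitation. Parameters came from non-compartmental analysis.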
# [5] = Antagonist activity at CCR1 in human THP1 cells assessed as inhibition of CCL3-induced chemotaxis after 3 hrs; settings: thp-1
# [6] = Cmax in Sprague-Dawley rat plasma at 5 mg/kg, po; format: ADME, organism-based; set-up: dose 5 mg/kg, route oral; how it was run: as §3
# [7] = Oral bioavailability in Sprague-Dawley rat plasma at 5 mg/kg; format: ADME, organism-based
# How it was run: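 Male Sprague-Dawley rats (3–4) received an oral gavage of 5 mg/kg in 0.5% methyl cellulose and, separately, 1 mg/kg intravenously via an indwelling catheter. Serial arterial blood was collected. Plasma parent compound was measured by LC/MS/MS after protein precipitation. Bioavailability came from non-compartmental analysis.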
# Cytochrome P450 2D6 = Cytochrome P450 2D6 (Homo sapiens, UniProt P10635); test: Inhibition of human recombinant CYP2D6 at < 10 uM; format: ADME; settings: recombinant enzyme
# Chain of Cytochrome P450 2D6 (P10635 whole entry): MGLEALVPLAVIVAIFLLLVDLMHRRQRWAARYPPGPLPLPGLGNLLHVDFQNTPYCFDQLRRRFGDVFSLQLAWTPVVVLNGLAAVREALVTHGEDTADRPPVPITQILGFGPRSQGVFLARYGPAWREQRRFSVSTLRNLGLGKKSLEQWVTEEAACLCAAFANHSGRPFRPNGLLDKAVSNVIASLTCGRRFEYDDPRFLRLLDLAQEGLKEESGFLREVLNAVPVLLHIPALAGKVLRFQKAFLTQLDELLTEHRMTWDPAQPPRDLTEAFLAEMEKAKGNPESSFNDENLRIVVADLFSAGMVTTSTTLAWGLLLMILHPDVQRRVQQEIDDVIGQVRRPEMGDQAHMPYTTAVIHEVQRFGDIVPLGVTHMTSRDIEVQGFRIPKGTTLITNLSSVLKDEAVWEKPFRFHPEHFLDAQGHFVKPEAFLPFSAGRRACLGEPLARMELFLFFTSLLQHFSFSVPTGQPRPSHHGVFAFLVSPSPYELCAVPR
# How it was run: (§4)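 Each human recombinant CYP isoenzyme (1A2, 2C9, 2C19, 2D6, 3A4) was run with its own fluorogenic substrate, with test compound up to […]. Fluorescence was read after a defined reaction time. Percent inhibition was fitted against log concentration to give IC50.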
# Cytochrome P450 2C19 = Cytochrome P450 2C19 (Homo sapiens, UniProt P33261); test: Inhibition of human recombinant CYP2C19 at < 10 uM; format: ADME; settings: recombinant enzyme; how it was run: as §4
# Chain of Cytochrome P450 2C19 (P33261 whole entry): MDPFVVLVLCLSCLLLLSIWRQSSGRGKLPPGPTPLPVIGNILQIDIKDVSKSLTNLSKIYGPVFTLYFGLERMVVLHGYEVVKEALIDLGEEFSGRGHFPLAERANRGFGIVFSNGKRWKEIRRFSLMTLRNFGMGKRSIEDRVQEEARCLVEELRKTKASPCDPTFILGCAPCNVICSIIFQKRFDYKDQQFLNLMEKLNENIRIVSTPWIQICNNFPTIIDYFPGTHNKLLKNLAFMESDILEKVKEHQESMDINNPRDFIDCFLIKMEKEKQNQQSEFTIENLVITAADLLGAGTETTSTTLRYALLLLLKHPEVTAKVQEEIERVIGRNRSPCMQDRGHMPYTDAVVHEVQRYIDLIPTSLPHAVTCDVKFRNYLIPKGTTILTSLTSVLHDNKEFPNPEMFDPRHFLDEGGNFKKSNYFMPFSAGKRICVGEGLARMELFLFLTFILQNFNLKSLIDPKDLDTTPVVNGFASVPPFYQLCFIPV
# Cytochrome P450 1A2 = molecular target: T2, Cytochrome P450 1A2 (Homo sapiens, UniProt P05177); test: Inhibition of human recombinant CYP1A2 at < 10 uM; format: ADME; settings: recombinant enzyme; how it was run: as §4
# T2 sequence (P05177 whole entry): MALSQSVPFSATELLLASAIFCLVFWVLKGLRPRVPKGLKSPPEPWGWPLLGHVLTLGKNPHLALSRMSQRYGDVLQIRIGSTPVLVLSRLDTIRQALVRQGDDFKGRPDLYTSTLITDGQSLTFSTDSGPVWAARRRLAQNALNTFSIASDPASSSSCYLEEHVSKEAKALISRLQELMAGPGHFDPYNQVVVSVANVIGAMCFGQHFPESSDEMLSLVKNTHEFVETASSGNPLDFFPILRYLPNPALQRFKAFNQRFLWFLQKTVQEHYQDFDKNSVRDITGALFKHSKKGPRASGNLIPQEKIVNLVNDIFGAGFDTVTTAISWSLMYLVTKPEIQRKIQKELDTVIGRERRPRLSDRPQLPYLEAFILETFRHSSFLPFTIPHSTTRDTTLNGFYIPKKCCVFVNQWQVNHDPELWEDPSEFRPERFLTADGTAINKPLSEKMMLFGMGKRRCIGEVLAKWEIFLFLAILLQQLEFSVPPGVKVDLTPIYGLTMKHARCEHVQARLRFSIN
# [8] = Half life in Sprague-Dawley rat plasma at 5 mg/kg, po; format: ADME, organism-based; set-up: dose 5 mg/kg, route oral; how it was run: as §3
# Cytochrome P450 2C9 = Cytochrome P450 2C9 (Homo sapiens, UniProt P11712); test: Inhibition of human recombinant CYP2C9 at < 10 uM; format: ADME; settings: recombinant enzyme; how it was run: as §4
# Chain of Cytochrome P450 2C9 (P11712 whole entry): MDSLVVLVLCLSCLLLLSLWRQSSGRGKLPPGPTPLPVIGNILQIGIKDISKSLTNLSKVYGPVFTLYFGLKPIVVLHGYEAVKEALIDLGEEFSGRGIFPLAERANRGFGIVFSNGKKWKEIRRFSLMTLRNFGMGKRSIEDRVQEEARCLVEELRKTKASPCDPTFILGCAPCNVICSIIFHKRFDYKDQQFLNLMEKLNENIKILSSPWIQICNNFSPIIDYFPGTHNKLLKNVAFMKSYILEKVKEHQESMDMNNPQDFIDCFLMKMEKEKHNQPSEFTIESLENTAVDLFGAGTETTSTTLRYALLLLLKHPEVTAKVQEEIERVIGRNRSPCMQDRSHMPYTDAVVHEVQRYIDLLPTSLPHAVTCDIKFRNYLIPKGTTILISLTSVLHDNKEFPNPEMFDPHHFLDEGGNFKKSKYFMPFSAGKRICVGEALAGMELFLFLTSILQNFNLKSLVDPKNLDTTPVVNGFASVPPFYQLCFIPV
# Rattus norvegicus = test: as §2; format: ADME, organism-based, Plasma; set-up: time infinity, dose 5 mg/kg, route oral; settings: in vivo; how it was run: as §3
# Cytochrome P450 3A4 = Cytochrome P450 3A4 (Homo sapiens, UniProt P08684); test: Inhibition of human recombinant CYP3A4 at < 10 uM; format: ADME; settings: recombinant enzyme; how it was run: as §4
# Chain of Cytochrome P450 3A4 (P08684 whole entry): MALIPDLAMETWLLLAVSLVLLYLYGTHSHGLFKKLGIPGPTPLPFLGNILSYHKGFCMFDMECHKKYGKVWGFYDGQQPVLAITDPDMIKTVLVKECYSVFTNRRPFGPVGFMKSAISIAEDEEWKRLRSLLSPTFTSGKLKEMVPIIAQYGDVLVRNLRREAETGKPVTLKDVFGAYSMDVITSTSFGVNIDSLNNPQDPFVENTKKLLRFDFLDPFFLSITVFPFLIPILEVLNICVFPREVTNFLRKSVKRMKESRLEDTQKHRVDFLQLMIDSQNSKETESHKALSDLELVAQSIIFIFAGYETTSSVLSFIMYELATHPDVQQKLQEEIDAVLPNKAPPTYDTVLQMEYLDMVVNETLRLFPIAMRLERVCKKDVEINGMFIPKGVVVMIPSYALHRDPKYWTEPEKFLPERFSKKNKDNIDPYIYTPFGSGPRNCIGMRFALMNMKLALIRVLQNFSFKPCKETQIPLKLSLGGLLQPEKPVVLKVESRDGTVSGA
# [9] = Tmax in Sprague-Dawley rat plasma at 5 mg/kg, po; format: ADME, organism-based; set-up: dose 5 mg/kg, route oral; how it was run: as §3
"remaining at 0.5 h, 1 µM [1]",pIC50 [2],"remaining at 0.5 h, 1 µM [3]",AUC(0-inf) [4],Structure (SMILES),also measured
81%,7.49,61%,4460 ng·h/mL,O=C(Nc1ccc(C(F)(F)F)cc1)N1CCC[C@@H]1c1ncnn1Cc1ccc(Cl)cc1,
,,,,CN(Cc1ccc(Cl)cc1)C(=O)[C@H]1CCCN1C(=O)Nc1ccc(C(F)(F)F)cc1,pIC50 [5]: 7.66
41%,7.77,52%,657 ng·h/mL,O=C(Nc1ccc(C(F)(F)F)cc1)N1CCC[C@@H]1c1nncn1Cc1ccc(Cl)cc1,
,6.09,,,Cc1nc([C@H]2CCCN2C(=O)Nc2ccc(C(F)(F)F)cc2)n(Cc2ccc(Cl)cc2)n1,
55%,7.19,39%,100 ng·h/mL,O=C(Nc1ccc(C(F)(F)F)cc1)N1CCCC1c1nccn1Cc1ccc(Cl)cc1 (stereo not given),
25%,7.70,59%,,O=C(Nc1ccc(C(F)(F)F)cc1)N1CCC[C@@H]1c1nnnn1Cc1ccc(Cl)cc1,
87%,7.16,100%,,Cc1nnc([C@H]2CCCN2C(=O)Nc2ccc(C(F)(F)F)cc2)n1Cc1ccc(Cl)cc1,Cmax [6]: 1120 ng/mL; bioavailability [7]: 26%; inhibition (INH) (Cytochrome P450 2D6): Not Active; inhibition (INH) (Cytochrome P450 2C19): Not Active; inhibition (INH) (Cytochrome P450 1A2): Not Active; half-life [8]: 228 min; inhibition (INH) (Cytochrome P450 2C9): Not Active; AUC (Rattus norvegicus): 7649 ng·h/mL; inhibition (INH) (Cytochrome P450 3A4): Not Active; Tmax [9]: 1.1 h
